# In ChEMBL document CHEMBL1165965, “Synthesis and structure-activity relationships of 1,2,3,4-tetrahydropyrido[2,3-b]pyrazines as potent and selective inhibitors of the anaplastic lymphoma kinase” (Bioorg Med Chem, 2010):
# Tests used:
# [1] = target: BDNF/NT-3 growth factors receptor (Homo sapiens) (UniProt Q16620); experiment: Inhibition of TRKB at 1 uM
# Method in brief: (§1)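 Single-concentration screen on the Ambit KINOMEscan platform, run against a panel of 250–400 kinases. Per-kinase inhibition was also summarized as S(90), the fraction of kinases inhibited by more than 90%.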
# [2] = target: Dual specificity mitogen-activated protein kinase kinase 1 (Homo sapiens) (UniProt Q02750); experiment: Inhibition of MEK1 at 1 uM
# [3] = target: Cyclin-dependent kinase 11B (Homo sapiens) (UniProt P21127); experiment: Inhibition of CDC2L1 at 1 uM
# [4] = target: Cyclin-dependent kinase 16 (Homo sapiens) (UniProt Q00536); experiment: Inhibition of PCTK1 at 1 uM
# [5] = target: Tyrosine-protein kinase receptor Tie-1 (Homo sapiens) (UniProt P35590); experiment: Inhibition of TIE1 at 1 uM
# [6] = target: Ribosomal protein S6 kinase alpha-2 (Homo sapiens) (UniProt Q15349); experiment: Inhibition of RPS6KA2 N-terminal domain1 at 1 uM
# [7] = target: T1, Cyclin-G-associated kinase (Homo sapiens) (UniProt O14976); experiment: Inhibition of GAK at 1 uM; method in brief: as §1
# T1 sequence (whole entry): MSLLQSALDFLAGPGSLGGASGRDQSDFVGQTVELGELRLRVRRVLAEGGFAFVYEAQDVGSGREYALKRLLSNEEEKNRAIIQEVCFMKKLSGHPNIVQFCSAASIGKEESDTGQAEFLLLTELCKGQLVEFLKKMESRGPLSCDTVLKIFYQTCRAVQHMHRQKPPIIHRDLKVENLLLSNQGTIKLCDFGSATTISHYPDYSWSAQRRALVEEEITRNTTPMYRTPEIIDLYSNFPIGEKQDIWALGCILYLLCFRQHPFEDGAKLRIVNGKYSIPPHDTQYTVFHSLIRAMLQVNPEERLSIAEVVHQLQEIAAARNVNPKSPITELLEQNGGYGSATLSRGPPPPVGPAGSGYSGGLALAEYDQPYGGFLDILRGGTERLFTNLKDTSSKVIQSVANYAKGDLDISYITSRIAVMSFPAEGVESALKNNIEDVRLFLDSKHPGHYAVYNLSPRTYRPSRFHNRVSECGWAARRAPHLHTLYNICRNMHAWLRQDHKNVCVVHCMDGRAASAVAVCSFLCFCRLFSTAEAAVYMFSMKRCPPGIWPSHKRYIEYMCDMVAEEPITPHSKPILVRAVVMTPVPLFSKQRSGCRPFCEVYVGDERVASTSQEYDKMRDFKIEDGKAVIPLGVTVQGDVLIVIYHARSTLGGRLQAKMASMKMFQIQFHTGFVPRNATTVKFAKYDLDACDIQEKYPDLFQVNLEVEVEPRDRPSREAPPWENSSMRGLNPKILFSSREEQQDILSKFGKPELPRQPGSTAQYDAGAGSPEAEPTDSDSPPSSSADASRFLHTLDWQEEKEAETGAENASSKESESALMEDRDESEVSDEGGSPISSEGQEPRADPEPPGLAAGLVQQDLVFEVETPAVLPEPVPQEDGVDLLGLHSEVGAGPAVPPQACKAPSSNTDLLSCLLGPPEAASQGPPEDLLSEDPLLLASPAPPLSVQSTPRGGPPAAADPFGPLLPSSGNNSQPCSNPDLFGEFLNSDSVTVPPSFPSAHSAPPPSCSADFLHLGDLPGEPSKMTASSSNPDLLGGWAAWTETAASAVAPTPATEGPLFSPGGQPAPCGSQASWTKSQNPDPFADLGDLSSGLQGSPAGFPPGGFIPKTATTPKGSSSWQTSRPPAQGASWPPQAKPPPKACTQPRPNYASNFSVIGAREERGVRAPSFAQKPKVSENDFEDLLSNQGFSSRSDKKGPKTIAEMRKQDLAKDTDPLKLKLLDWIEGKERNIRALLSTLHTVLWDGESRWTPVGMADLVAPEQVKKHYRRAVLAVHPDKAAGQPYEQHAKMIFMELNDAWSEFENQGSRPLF
# [8] = target: Receptor-type tyrosine-protein kinase FLT3 (Homo sapiens) (UniProt P36888); experiment: Inhibition of FLT3 at 1 uM; method in brief: as §1
# [9] = target: Epidermal growth factor receptor (Homo sapiens) (UniProt P04626+P00533+Q15303+P21860); experiment: Inhibition of EGFR L747-S752del, P753S mutant at 1 uM; assay type: protein assay
# Method in brief: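 Single-concentration screen using Ambit Bioscience KINOMEscan technology across a panel of 250–400 kinases. Per-kinase inhibition from this screen was summarized as S(90), the fraction of kinases inhibited by more than 90%.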
# [10] = target: T2, Dual specificity mitogen-activated protein kinase kinase 4 (Homo sapiens) (UniProt P45985); experiment: Inhibition of MEK4 at 1 uM
# T2 sequence (whole entry): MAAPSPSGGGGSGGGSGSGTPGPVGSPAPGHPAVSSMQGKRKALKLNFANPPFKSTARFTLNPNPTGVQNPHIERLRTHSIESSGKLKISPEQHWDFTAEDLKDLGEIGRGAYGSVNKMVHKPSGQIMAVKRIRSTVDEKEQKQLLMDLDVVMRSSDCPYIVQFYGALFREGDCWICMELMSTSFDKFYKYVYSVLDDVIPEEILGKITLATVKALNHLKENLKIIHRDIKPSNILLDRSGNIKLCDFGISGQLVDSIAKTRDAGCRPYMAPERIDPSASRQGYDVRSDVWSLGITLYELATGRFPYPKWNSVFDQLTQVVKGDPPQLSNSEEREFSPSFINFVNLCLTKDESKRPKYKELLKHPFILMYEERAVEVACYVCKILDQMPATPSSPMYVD
# [11] = target: Cyclin-dependent kinase 19 (Homo sapiens) (UniProt Q9BWU1); experiment: Inhibition of CDK11 at 1 uM
# Chain of Cyclin-dependent kinase 19 (Homo sapiens) (Q9BWU1 whole entry): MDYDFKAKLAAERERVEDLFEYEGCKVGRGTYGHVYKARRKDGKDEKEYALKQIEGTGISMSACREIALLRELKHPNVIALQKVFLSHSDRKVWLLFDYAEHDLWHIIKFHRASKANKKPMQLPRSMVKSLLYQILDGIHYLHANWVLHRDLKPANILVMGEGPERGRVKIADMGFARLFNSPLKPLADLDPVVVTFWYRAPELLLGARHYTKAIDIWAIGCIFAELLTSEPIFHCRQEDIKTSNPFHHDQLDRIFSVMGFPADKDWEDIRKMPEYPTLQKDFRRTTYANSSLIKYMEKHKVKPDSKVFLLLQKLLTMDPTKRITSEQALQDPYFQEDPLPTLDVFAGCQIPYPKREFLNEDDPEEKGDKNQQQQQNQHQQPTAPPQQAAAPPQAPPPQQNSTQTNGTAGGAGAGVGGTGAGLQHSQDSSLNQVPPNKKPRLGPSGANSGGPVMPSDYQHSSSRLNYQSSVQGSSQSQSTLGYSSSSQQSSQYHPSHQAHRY
# Chain of Dual specificity mitogen-activated protein kinase kinase 1 (Homo sapiens) (Q02750 whole entry): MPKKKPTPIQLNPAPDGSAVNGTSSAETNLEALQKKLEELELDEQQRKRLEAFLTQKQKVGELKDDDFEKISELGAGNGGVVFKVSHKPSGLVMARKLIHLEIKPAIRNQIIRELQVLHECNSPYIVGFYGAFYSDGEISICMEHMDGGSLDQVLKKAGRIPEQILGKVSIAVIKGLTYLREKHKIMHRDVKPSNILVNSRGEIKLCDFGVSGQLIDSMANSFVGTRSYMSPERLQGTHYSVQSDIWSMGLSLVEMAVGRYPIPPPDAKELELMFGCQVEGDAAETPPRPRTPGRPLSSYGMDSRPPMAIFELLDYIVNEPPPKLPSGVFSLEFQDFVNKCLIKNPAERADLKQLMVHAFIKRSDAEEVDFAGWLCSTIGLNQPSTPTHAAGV
# Chain of BDNF/NT-3 growth factors receptor (Homo sapiens) (Q16620 32-822 limits assumed): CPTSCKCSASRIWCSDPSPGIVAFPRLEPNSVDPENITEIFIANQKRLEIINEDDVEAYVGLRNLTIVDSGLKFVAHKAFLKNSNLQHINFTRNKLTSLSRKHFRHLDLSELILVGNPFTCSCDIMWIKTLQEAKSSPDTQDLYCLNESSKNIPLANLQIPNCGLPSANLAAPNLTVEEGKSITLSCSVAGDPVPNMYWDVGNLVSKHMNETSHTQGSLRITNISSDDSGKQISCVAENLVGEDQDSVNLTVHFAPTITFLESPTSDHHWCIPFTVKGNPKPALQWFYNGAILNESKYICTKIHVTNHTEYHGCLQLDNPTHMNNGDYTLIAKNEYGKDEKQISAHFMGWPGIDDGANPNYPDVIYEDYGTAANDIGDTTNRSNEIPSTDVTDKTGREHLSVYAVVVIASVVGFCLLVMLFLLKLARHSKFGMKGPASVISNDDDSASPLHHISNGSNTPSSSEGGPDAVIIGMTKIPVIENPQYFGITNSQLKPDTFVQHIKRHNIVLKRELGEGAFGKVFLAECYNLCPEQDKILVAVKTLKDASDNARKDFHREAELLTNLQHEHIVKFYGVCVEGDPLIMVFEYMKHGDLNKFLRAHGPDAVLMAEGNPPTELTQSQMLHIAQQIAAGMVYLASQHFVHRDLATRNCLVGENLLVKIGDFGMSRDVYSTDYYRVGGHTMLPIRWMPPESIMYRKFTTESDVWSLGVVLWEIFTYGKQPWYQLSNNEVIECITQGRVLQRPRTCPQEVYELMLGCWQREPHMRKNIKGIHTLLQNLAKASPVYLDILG
# Chain of Cyclin-dependent kinase 16 (Homo sapiens) (Q00536 whole entry): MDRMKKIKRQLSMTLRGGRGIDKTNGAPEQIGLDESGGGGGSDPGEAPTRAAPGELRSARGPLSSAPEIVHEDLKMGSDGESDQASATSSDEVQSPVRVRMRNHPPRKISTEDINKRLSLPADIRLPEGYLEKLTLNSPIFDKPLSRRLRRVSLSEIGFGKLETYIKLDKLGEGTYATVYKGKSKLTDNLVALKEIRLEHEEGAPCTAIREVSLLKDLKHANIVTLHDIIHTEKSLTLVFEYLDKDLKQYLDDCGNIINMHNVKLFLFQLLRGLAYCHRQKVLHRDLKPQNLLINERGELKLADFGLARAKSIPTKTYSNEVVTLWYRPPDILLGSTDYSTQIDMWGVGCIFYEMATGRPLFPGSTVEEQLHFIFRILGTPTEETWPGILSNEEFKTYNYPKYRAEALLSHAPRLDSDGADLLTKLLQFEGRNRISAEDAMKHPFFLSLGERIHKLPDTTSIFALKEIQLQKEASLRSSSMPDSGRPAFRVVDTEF
# Chain of Receptor-type tyrosine-protein kinase FLT3 (Homo sapiens) (P36888 whole entry): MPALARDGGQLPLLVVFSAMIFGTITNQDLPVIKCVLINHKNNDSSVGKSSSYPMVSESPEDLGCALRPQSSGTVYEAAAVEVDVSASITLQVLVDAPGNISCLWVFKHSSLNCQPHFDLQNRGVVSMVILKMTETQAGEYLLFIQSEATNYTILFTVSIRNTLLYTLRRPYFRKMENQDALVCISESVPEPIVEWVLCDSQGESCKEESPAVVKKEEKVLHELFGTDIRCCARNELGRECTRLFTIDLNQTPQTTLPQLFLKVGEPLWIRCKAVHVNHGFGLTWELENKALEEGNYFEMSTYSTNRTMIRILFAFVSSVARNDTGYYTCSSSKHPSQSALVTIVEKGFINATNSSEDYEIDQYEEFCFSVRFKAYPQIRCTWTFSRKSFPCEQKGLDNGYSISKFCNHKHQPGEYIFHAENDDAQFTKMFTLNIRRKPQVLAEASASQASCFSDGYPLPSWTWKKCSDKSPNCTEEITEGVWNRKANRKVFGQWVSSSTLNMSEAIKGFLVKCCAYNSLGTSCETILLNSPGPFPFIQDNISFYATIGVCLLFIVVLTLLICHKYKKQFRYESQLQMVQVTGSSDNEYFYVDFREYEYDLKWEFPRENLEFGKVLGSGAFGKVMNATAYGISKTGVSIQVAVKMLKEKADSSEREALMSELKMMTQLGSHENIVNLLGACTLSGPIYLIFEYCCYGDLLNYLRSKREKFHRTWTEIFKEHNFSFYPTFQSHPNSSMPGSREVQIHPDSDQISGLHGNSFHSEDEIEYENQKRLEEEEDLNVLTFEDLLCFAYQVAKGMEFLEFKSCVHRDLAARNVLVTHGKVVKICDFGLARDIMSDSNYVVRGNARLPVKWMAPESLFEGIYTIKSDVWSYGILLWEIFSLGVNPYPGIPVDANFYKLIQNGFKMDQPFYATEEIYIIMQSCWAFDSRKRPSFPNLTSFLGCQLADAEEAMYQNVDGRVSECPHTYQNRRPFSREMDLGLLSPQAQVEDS
# Chain of Tyrosine-protein kinase receptor Tie-1 (Homo sapiens) (P35590 whole entry, the tested form may be a part): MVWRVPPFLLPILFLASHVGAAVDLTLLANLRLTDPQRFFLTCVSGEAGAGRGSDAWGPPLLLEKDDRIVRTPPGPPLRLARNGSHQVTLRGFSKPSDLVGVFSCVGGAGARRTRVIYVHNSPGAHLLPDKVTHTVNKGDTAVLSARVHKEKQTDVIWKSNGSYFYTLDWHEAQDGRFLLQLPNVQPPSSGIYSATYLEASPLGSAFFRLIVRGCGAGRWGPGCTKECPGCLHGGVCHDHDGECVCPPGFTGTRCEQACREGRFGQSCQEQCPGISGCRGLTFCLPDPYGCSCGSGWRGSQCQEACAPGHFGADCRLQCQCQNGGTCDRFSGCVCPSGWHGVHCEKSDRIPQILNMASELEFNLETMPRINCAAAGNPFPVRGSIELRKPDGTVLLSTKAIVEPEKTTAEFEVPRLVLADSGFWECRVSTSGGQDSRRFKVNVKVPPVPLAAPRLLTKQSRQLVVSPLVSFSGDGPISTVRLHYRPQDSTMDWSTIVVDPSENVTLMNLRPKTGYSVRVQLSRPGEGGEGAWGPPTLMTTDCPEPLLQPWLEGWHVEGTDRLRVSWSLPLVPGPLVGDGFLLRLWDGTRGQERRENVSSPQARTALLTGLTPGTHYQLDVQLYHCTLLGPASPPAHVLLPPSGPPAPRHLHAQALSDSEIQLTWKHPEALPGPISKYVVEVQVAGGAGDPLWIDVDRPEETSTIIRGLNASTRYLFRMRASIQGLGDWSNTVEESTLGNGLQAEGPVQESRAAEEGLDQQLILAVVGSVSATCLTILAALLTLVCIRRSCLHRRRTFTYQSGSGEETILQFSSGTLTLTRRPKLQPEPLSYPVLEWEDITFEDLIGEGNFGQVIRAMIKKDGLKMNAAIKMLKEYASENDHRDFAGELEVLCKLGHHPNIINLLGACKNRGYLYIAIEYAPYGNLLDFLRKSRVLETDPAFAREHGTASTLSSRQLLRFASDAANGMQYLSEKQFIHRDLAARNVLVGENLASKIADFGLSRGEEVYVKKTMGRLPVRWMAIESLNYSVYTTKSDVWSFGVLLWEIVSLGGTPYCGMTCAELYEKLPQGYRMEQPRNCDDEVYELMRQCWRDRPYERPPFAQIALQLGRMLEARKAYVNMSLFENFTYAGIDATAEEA
# Chain of Ribosomal protein S6 kinase alpha-2 (Homo sapiens) (Q15349 whole entry, the tested form may be a part): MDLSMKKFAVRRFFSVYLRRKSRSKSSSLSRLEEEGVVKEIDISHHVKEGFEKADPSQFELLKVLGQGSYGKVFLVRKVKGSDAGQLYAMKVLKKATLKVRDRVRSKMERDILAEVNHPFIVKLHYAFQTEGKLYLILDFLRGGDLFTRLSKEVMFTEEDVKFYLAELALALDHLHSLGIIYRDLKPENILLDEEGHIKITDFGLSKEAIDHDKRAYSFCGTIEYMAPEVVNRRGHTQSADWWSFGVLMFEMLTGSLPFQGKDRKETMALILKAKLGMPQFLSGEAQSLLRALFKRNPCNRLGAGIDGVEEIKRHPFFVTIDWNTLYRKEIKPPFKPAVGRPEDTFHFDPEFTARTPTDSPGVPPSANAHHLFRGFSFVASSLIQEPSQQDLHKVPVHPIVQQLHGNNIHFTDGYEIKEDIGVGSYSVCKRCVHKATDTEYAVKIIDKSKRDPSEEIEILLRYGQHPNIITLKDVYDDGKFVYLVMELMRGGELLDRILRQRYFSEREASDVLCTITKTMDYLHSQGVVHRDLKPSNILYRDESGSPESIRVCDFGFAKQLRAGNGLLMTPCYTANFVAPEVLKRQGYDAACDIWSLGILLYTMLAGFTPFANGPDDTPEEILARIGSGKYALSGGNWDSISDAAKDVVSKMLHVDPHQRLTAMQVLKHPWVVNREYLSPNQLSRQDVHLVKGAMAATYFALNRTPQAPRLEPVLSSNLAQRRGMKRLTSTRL
SMILES,inhibition [1] [%],inhibition [2] [%],inhibition [3] [%],inhibition [4] [%],inhibition [5] [%],inhibition [6] [%],inhibition [7] [%],inhibition [8] [%],inhibition [9] [%],inhibition [10] [%],inhibition [11] [%]
CN1CCN(c2ccc(-c3cnc4c(c3)N(Cc3cc(Cl)ccc3Cl)CCN4)cn2)CC1,72,< 50,< 50,< 50,< 50,< 50,< 50,90,< 50,< 50,< 50
CN1CCN(c2ccc(-c3cnc4c(c3)N(Cc3cc(Cl)ccc3C(F)(F)F)CCN4)cn2)CC1,< 50,< 50,< 50,< 50,< 50,< 50,< 50,88,< 50,< 50,< 50
FC(F)(F)c1ccc(Cl)cc1CN1CCNc2ncc(-c3ccnc(N4CCNCC4)c3)cc21,79,< 50,< 50,< 50,81,< 50,< 50,95,< 50,< 50,< 50
CC(=O)N1CCN(c2cc(-c3cnc4c(c3)N(Cc3cc(Cl)ccc3C(F)(F)F)CCN4)ccn2)CC1,76,< 50,< 50,< 50,< 50,< 50,< 50,83,< 50,< 50,< 50
O=C(O)c1ccc(-c2cnc3c(c2)N(Cc2cc(Cl)ccc2C(F)(F)F)CCN3)cc1,65,–,–,< 50,–,< 50,66.5,< 50,< 50,–,–
CN1CCN(c2ccc(-c3cnc4c(c3)N(Cc3c(F)ccc(F)c3Cl)CCN4)cn2)CC1,72,< 50,< 50,< 50,< 50,< 50,< 50,< 50,< 50,< 50,< 50
CN1CCN(c2ccc(-c3cnc4c(c3)N(Cc3cc(F)ccc3F)CCN4)cn2)CC1,58,< 50,< 50,< 50,< 50,< 50,< 50,64,< 50,< 50,< 50

# Results, then the compound that gave them:
inhibition [1] [%],inhibition [2] [%],inhibition [3] [%],inhibition [4] [%],inhibition [5] [%],inhibition [6] [%],inhibition [7] [%],inhibition [8] [%],inhibition [9] [%],inhibition [10] [%],inhibition [11] [%],SMILES
< 50,–,–,< 50,–,< 50,< 50,80.7,< 50,–,–,COC1CCN(C(=O)c2ccc(-c3cnc4c(c3)N(Cc3cc(Cl)ccc3C(F)(F)F)CCN4)cc2)CC1
< 50,–,–,< 50,–,< 50,< 50,< 50,< 50,–,–,O=C(c1ccc(-c2cnc3c(c2)N(Cc2cc(Cl)ccc2C(F)(F)F)CCN3)cc1)N1CCCCC1
73.6,–,–,< 50,–,< 50,< 50,99.3,< 50,–,–,O=C(c1ccc(-c2cnc3c(c2)N(Cc2cc(Cl)ccc2C(F)(F)F)CCN3)cc1)N1CCC(N2CCCC2)CC1
